Rows were chosen to be rich in hits. Some 3.7% of all compounds tested hit in one or more screens of this group.
Calpain2 inh = inhibitors of pig calpain II; purified calpain II, fluorogenic peptide substrate, 30 min; inhibition, % at 16 µM; actives 0.37% (n = 220,000); AID 1236;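 active means inhibition above about 50%, limit read from the data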
MDM2 E3 inh = Mdm2 E3 ligase (human) inhibition | AID 1230 | Q00987 | cell-based MDM2 ubiquitination luciferase reporter, 2 h; 0 = plate control, 100 = twice control, blank-subtracted | signal enhancement, % at 5 µM | actives 0.11% (n = 210,000);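 active means signal enhancement of 30% or more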;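 further: luminescence tracks abundance of the self-degrading MDM2-luciferase fusion protein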
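Assay system: stable mammalian line carrying autodegrading MDM2–luciferase fusion reporter; Input: 2000 cells in each well; Compound dosing: single-point 5 µM; Schedule: 2 h compound exposure at 37 °C; Signal: SteadyLite luciferase luminescence after 15 min room-temperature reagent incubation; Evaluation: % luminescence enhancement versus blank-corrected plate control mean; Benchmarks: plate controls and plate blanks.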
Arbovirus anti = arbovirus infection inhibition. arbovirus infection cell-based antiviral screen. inhibition, % at 10 µM. actives 0.37% (n = 200,000); in the data active means inhibition above about 30%
ROMK mod = modulators of human ROMK potassium channel; P48048; Tet-inducible ROMK, thallium flux fluorescence; actives lie on both sides; B-score at 10 µM; actives 2% (n = 130,000);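 active means signal ratio slope over the read window, or its plate-corrected B-score, at least 3 SD from the plate mean, either direction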;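 further: B-score of the F/F0 ratio slope over 7 to 12 s after thallium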
PKD1 kinase inh = inhibitors of human PKD1 kinase; Q15139; PKD1 kinase fluorescence polarization assay; inhibition, % (test concentration not listed); actives 0.056% (n = 200,000); AID 797; in the data active means inhibition above about 50%
Cl transport mod = modulates chloride dependent transport by human KCC2; B-score of Tl+ flux slope (higher = more flux/activation; lower = inhibition) at 10 µM; KCC2 cells, thallium flux FluoZin-2 fluorescence; AID 1456; actives 2.2% (n = 190,000);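 active means thallium flux slope and its plate-corrected score both differing from the plate sample mean at a set confidence after two filtering rounds, in either direction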;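 further: slope of fluorescence scaled to starting intensity during 10 to 20 s after thallium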
* = called active by the depositor; i = inactive; . = no result shown.

SMILES	Calpain2 inh	MDM2 E3 inh	Arbovirus anti	ROMK mod	PKD1 kinase inh	Cl transport mod
S=c1[nH]cnc2sc(-c3ccccc3)cc12	-2	-9	-1	7.7*	1	196*
O=C(Cn1ncc(Cl)c(Cl)c1=O)NCC1CCCCC1	-106	80*	-43	-1.3	-3	-0.2
COc1cc(C(=O)NC(=S)Nc2ccc([N+](=O)[O-])cc2C)cc(OC)c1OC	-8	-3	-5	.	-14	1.5
O=S(=O)(Cc1ccc(Cl)cc1)Nc1ccc2c(c1)OCO2	-13	-13	-2	-1.8*	-6	.
O=C(NCCN1C(=O)S/C(=C/c2cccnc2)C1=O)C1CC(=O)N(Cc2ccccc2)C1 (stereo unspecified)	27	0	30*	-0.94	-2	-0.016
O=C(NCCCO)Nc1ccc2nc(-c3ccco3)c(-c3ccco3)nc2c1	-295	-11	33*	.	2	.
CCOCCCNC(=O)/C(C#N)=C/c1ccc([N+](=O)[O-])o1	-37	0	-32	-2.2	-8	0.018
COc1ccc(-c2nnc(-c3cc(OC)c(OC)c(OC)c3)o2)cc1OC	-426	-16	38*	0.57	2	-0.23
O=C(N=Nc1c(O)[nH]c2ccc([N+](=O)[O-])cc12)c1cc(-c2ccccc2Cl)nc2ccccc12	69*	-1	-5	.	-27	0.7
O=C(Nc1nnc(-c2ccc(Cl)cc2)o1)C1=COCCO1	27	1	2	-1	-3	9.4*
CCNC(=S)N/N=C(\C)c1cc2ccccc2o1	-27	-1	2	.	-17	9.1*
Cc1ccc(NC(=O)CN(C)C(=O)CSc2nc3ccccc3c(=O)n2Cc2ccco2)cc1	-18	-7	-1	.	-7	2.5
Fc1ccccc1NC(=S)N/N=C/c1ccccc1Br	-17	.	-4	0.8	2	6.2*
CCOc1ccc(NC(=O)c2ccco2)c([N+](=O)[O-])c1	28	-18	-19	-0.0049	-4	-0.24
CNC(=S)N=Nc1c(O)[nH]c2ccc(C(C)C)cc12	25	-9	-21	.	-9	6.6*
CC(C)CC(=O)Nc1ccccc1-c1nnn(CC(=O)N2CCc3ccccc3C2)n1	8	-16	-6	.	0	-3.8*
CC(C)n1cc(C(=O)c2ccccc2O)cc(C#N)c1=O	-40	-11	-2	1	-1	0.025
COC(=O)c1cc(NC(=O)c2cccc(Cl)c2)c(=O)oc1/C=C/Nc1cc(C)cc(C)c1	-140	-3	9	-5.8*	-7	i
Cc1ccc(C(C)(C)C)c(OCCN2CCCC2)c1	-2	-7	4	0.1	1	0.6
Cc1cc(C)c(C(=O)COC(=O)CCNS(=O)(=O)c2c(Cl)cccc2Cl)cc1C	51*	-5	1	.	-10	-0.8
Cc1ccc(C(=O)NNC(=O)/C=C\C(=O)O)cc1	8	-12	.	-0.34	.	0.32
O=C(O)C1=C[C@H](c2csc3ccccc23)C[C@H](OCc2ccc(CO)cc2)O1	9	.	5	.	-1	0.79
CC(C)Cn1c(SCC(=O)NCc2ccc(Cl)cc2)nnc1-c1cccc(S(=O)(=O)N2CCOCC2)c1	5	-5	4	-0.49	-7	-0.66
O=C1CCCC(=O)C1C(=O)C1CCN(S(=O)(=O)c2ccccc2)CC1	-10	-6	1	0.073	0	-1.3
Cc1ccc(NC(=O)CC2S/C(=N/N=C/c3c[nH]c4ccccc34)NC2=O)cc1 (stereo unspecified)	-2	.	-15	0.0051	0	-0.05
SMILES	Calpain2 inh	MDM2 E3 inh	Arbovirus anti	ROMK mod	PKD1 kinase inh	Cl transport mod
CCCN(CCC)C(=S)NC(=O)c1ccc(-c2ccccc2)cc1	50*	3	-19	.	-20	.
CC(C)Cn1c2ccccc2c2cc(C(=O)O)ccc21	-8	-3	8	-0.19	-6	.
CC(C)COc1ccc(CSCCNC(=S)Nc2ccccc2)cc1	65*	-7	-45	.	2	-0.69
Cn1nnnc1SCCOc1ccc(C#N)cc1	-19	-21	7	-0.21	-11	0.083
Cn1c(=O)n(C)c2cc(S(=O)(=O)N3CCN(c4ccccc4)CC3)ccc21	-17	-15	.	.	.	0.13
CN(C)S(=O)(=O)c1cccc(NC(=O)CCc2c[nH]c3ccccc23)c1	11	1	9	-0.12	-3	-1.1
CC(C)n1cc(NC(=O)c2cc(-c3ccccc3)on2)cn1	-36	-3	-15	5.8*	-8	33*
COc1ccccc1C(=O)NNC(=S)NC(=O)c1ccco1	14	-13	-26	.	0	16*
COc1ccc(/C(C)=N/NS(=O)(=O)c2cc(C)ccc2C)c(OC)c1	-12	-4	1	0.28	0	-0.14
CCOC(=O)c1ccc(CC(=O)c2oc3cc(O)ccc3c2C)o1	-74	-13	4	.	9	-0.1
Cc1cccc(N/C=C/C(=C(C#N)C#N)N(C)C)c1	60*	-15	4	.	-5	.
O=c1oc(-c2ccccc2NS(=O)(=O)c2ccc3ccccc3c2)nc2ccccc12	-39	-10	30*	0.22	-12	-0.099
O=C(CC(=O)c1ccccc1O)c1ccc(F)cc1	26	-4	-10	1.4	2	24*
CC(c1nccs1)N(C)C(=O)CCc1nnc(-c2ccc(-c3ccccc3)cc2)o1 (stereo unspecified)	14	-10	-14	-0.17	-1	-2
O=C(Nc1ccccc1)O/N=C(\c1ccccc1)c1ccccn1	-6	-15	-4	-0.0044	-10	-0.63
COC(=O)CSc1nnc(CNC(=O)c2ccc(S(=O)(=O)N3CCOCC3)cc2)n1C	-15	-2	1	0.76	-3	0.022
Cc1ccc(NC(=O)CSCC(=O)NCCc2ccccn2)c(C)c1	-17	-5	5	-0.8	-6	0.19
CCOc1cc(C(=S)N2CCCC2)ccc1OC(=O)Cc1ccc(F)cc1	-6	-8	0	0.41	10	-4.4
O=C(Nc1nc(-c2ccco2)cs1)c1ccccc1	-18	-1	62*	.	-9	-1.7
CCCC(c1nnnn1Cc1ccc(F)cc1)N1CCN(C)CC1 (stereo unspecified)	26	-11	10	1	1	-0.09
O=C(O)COc1ccccc1/C=N/NC(=O)c1cccc(S(=O)(=O)N2CCOCC2)c1	-42	-4	19	-0.0074	3	0.25
O=C(NC1CCCCC1)C(c1ccccc1)N(Cc1ccc2c(c1)OCO2)C(=O)c1cnsn1 (stereo unspecified)	23	-12	8	-2.4*	0	0.13
COc1ccc(CCCc2nnc(SCC(=O)Nc3ccc(C)c(C)c3)o2)cc1	60*	-22	1	-0.033	-7	-1.1
Cc1nnc2sc(SCc3cccc(Cl)c3)nn2c1=O	-1	-12	31*	0.13	-3	-0.46
Cc1ccc2nc(-c3ccccc3Cl)cc(C(=O)Nc3cc(C)on3)c2c1	-47	1	34*	.	0	-0.67
CN(C)N1C(N)=C(C#N)C(c2cccs2)C2=C1CC(C)(C)CC2=O (stereo unspecified)	-3	1	1	0.17	7	-0.19
